Measurements: ChEMBL document CHEMBL3627671, “Novel derivatives of nitro-substituted salicylic acids: Synthesis, antimicrobial activity and cytotoxicity” (Bioorg Med Chem, 2015)
≈ marks a conversion by molar mass, not a printed value.

Experiments:
[1] = tested on: Mycobacterium tuberculosis; assay: Antimycobacterial activity against Mycobacterium tuberculosis H37Rv 331/88 after 14 days; format: functional; details: H37Rv 331/88, 336 h
[2] = tested on: Mycobacterium tuberculosis; assay: Antimycobacterial activity against Mycobacterium tuberculosis H37Rv 331/88 after 21 days; format: functional; details: H37Rv 331/88, 504 h
[3] = tested on: Mycobacterium avium; assay: Antimycobacterial activity against Mycobacterium avium 330/80 after 14 days; format: functional; details: 330/80, 336 h
[4] = tested on: Mycobacterium avium; assay: Antimycobacterial activity against Mycobacterium avium 330/80 after 21 days; format: functional; details: 330/80, 504 h
[5] = tested on: Mycobacterium kansasii; assay: Antimycobacterial activity against Mycobacterium kansasii 235/80 after 7 days; format: functional; details: 235/80, 168 h
Method in brief: (§1)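 Šula's semisynthetic medium micromethod at 37 °C, read after 7, 14 and 21 days. The 1.0 McFarland suspension was diluted 10^-4. MIC determined. 6509/96 is a clinical isolate.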

[6] = tested on: Mycobacterium kansasii; assay: Antimycobacterial activity against Mycobacterium kansasii 235/80 after 14 days; format: functional; details: 235/80, 336 h; method in brief: as §1
[7] = tested on: Mycobacterium kansasii; assay: Antimycobacterial activity against Mycobacterium kansasii 235/80 after 21 days; format: functional; details: 235/80, 504 h; method in brief: as §1
[8] = tested on: Mycobacterium kansasii; assay: Antimycobacterial activity against Mycobacterium kansasii 6509/96 after 7 days; format: functional; details: 6509/96, 168 h; method in brief: as §1
[9] = tested on: Mycobacterium kansasii; assay: Antimycobacterial activity against Mycobacterium kansasii 6509/96 after 14 days; format: functional; details: 6509/96, 336 h; method in brief: as §1
[10] = tested on: Mycobacterium kansasii; assay: Antimycobacterial activity against Mycobacterium kansasii 6509/96 after 21 days; format: functional; details: 6509/96, 504 h; method in brief: as §1
[11] = tested on: Staphylococcus aureus; assay: Antibacterial activity against Staphylococcus aureus CCM 4516/08 after 24 hrs by microdilution broth method; format: functional; details: CCM 4516/08, 24 h
[12] = tested on: Staphylococcus aureus; assay: Antibacterial activity against Staphylococcus aureus CCM 4516/08 after 48 hrs by microdilution broth method; format: functional; details: CCM 4516/08, 48 h
[13] = tested on: Staphylococcus aureus; assay: Antibacterial activity against methicillin-resistant Staphylococcus aureus H 5996/08 after 24 hrs by microdilution broth method; format: functional; details: H 5996/08, 24 h
[14] = tested on: Staphylococcus aureus; assay: Antibacterial activity against methicillin-resistant Staphylococcus aureus H 5996/08 after 48 hrs by microdilution broth method; format: functional; details: H 5996/08, 48 h
[15] = tested on: Staphylococcus epidermidis; assay: Antibacterial activity against Staphylococcus epidermidis H 6966/08 after 24 hrs by microdilution broth method; format: functional; details: H 6966/08, 24 h
Method in brief: (§2)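 Mueller-Hinton broth microdilution (modified M07-A07), pH 7.4 (±0.2). Compounds dissolved in DMSO, tested at final 500 to 0.49 µmol/L. Inoculum in sterile water matched to 0.5 McFarland. Incubated in the dark, humid atmosphere, 35 °C, read at 24 and 48 h visually and at 540 nm. MIC taken as ≥95% growth reduction (IC95) versus control.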

[16] = tested on: Staphylococcus epidermidis; assay: Antibacterial activity against Staphylococcus epidermidis H 6966/08 after 48 hrs by microdilution broth method; format: functional; details: H 6966/08, 48 h; method in brief: as §2
[17] = tested on: Enterococcus sp.; assay: Antibacterial activity against Enterococcus sp. J 14365/08 after 24 hrs by microdilution broth method; format: functional; details: J 14365/08, 24 h; method in brief: as §2
[18] = tested on: Enterococcus sp.; assay: Antibacterial activity against Enterococcus sp. J 14365/08 after 48 hrs by microdilution broth method; format: functional; details: J 14365/08, 48 h; method in brief: as §2
[19] = tested on: Escherichia coli; assay: Antibacterial activity against Escherichia coli CCM4517 after 24 hrs by microdilution broth method; format: functional; details: CCM4517, 24 h; method in brief: as §2
[20] = tested on: Escherichia coli; assay: Antibacterial activity against Escherichia coli CCM4517 after 48 hrs by microdilution broth method; format: functional; details: CCM4517, 48 h; method in brief: as §2
[21] = tested on: Klebsiella pneumoniae; assay: Antibacterial activity against Klebsiella pneumoniae D 11750/08 after 24 hrs by microdilution broth method; format: functional; details: D 11750/08, 24 h; method in brief: as §2
[22] = tested on: Klebsiella pneumoniae; assay: Antibacterial activity against Klebsiella pneumoniae D 11750/08 after 48 hrs by microdilution broth method; format: functional; details: D 11750/08, 48 h; method in brief: as §2
[23] = tested on: Klebsiella pneumoniae; assay: Antibacterial activity against ESBL-positive Klebsiella pneumoniae J 14368/08 after 24 hrs by microdilution broth method; format: functional; details: J 14368/08, 24 h; method in brief: as §2
[24] = tested on: Klebsiella pneumoniae; assay: Antibacterial activity against ESBL-positive Klebsiella pneumoniae J 14368/08 after 48 hrs by microdilution broth method; format: functional; details: J 14368/08, 48 h; method in brief: as §2
[25] = tested on: Pseudomonas aeruginosa; assay: Antibacterial activity against Pseudomonas aeruginosa CCM 1961 after 24 hrs by microdilution broth method; format: functional; details: CCM 1961, 24 h; method in brief: as §2
[26] = tested on: Pseudomonas aeruginosa; assay: Antibacterial activity against Pseudomonas aeruginosa CCM 1961 after 48 hrs by microdilution broth method; format: functional; details: CCM 1961, 48 h; method in brief: as §2
[27] = tested on: Candida albicans; assay: Antifungal activity against Candida albicans ATCC 44859 after 24 hrs by microdilution broth method; format: functional; details: ATCC 44859, 24 h
Method in brief: (§3)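 CLSI M27-A3 broth microdilution in RPMI 1640 with glutamine, buffered to pH 7.0 with MOPS; DMSO diluent. Yeast inoculum 5 × 10^3 ± 0.2 CFU/mL. Moulds grown on Sabouraud agar 3–10 days before spore harvest, final inoculum 0.5-5 × 10^4 CFU/mL, checked in a Bürker chamber. Incubated dark, humid, 35 °C, read at 24 and 48 h visually and at 540 nm. MIC taken as ≥80% (yeasts) or ≥50% (filamentous) growth reduction versus control.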

[28] = tested on: Candida albicans; assay: Antifungal activity against Candida albicans ATCC 44859 after 48 hrs by microdilution broth method; format: functional; details: ATCC 44859, 48 h; method in brief: as §3
[29] = tested on: Candida tropicalis; assay: Antifungal activity against Candida tropicalis 156 after 24 hrs by microdilution broth method; format: functional; details: Candida tropicalis, 156, 24 h; method in brief: as §3
[30] = tested on: Candida tropicalis; assay: Antifungal activity against Candida tropicalis 156 after 48 hrs by microdilution broth method; format: functional; details: Candida tropicalis, 156, 48 h; method in brief: as §3
[31] = tested on: Pichia kudriavzevii; assay: Antifungal activity against Candida krusei E28 after 24 hrs by microdilution broth method; format: functional; details: E28, 24 h; method in brief: as §3
[32] = tested on: Pichia kudriavzevii; assay: Antifungal activity against Candida krusei E28 after 48 hrs by microdilution broth method; format: functional; details: E28, 48 h; method in brief: as §3
[33] = tested on: Nakaseomyces glabratus; assay: Antifungal activity against Candida glabrata 20/I after 24 hrs by microdilution broth method; format: functional; method in brief: as §3
[34] = tested on: Nakaseomyces glabratus; assay: Antifungal activity against Candida glabrata 20/I after 48 hrs by microdilution broth method; format: functional; method in brief: as §3
[35] = tested on: Trichosporon asahii; assay: Antifungal activity against Trichosporon asahii 1188 after 24 hrs by microdilution broth method; format: functional; details: Trichosporon asahii, 1188, 24 h; method in brief: as §3
[36] = tested on: Trichosporon asahii; assay: Antifungal activity against Trichosporon asahii 1188 after 48 hrs by microdilution broth method; format: functional; details: Trichosporon asahii, 1188, 48 h; method in brief: as §3
[37] = tested on: Aspergillus fumigatus; assay: Antifungal activity against Aspergillus fumigatus 231 after 24 hrs by microdilution broth method; format: functional; details: Aspergillus fumigatus, 231, 24 h; method in brief: as §3
[38] = tested on: Aspergillus fumigatus; assay: Antifungal activity against Aspergillus fumigatus 231 after 48 hrs by microdilution broth method; format: functional; details: Aspergillus fumigatus, 231, 48 h; method in brief: as §3
[39] = tested on: Lichtheimia corymbifera; assay: Antifungal activity against Absidia corymbifera 272 after 24 hrs by microdilution broth method; format: functional; details: Lichtheimia corymbifera, 272, 24 h; method in brief: as §3
[40] = tested on: Lichtheimia corymbifera; assay: Antifungal activity against Absidia corymbifera 272 after 48 hrs by microdilution broth method; format: functional; details: Lichtheimia corymbifera, 272, 48 h; method in brief: as §3
[41] = tested on: Trichophyton mentagrophytes; assay: Antifungal activity against Trichophyton mentagrophytes 445 after 24 hrs by microdilution broth method; format: functional; details: Trichophyton mentagrophytes, 445, 24 h
[42] = tested on: Trichophyton mentagrophytes; assay: Antifungal activity against Trichophyton mentagrophytes 445 after 48 hrs by microdilution broth method; format: functional; details: Trichophyton mentagrophytes, 445, 48 h
[43] = tested on: HepG2; assay: Cytotoxicity against human HepG2 cells after 24 hrs […]; format: cell-based; details: HepG2, 24 h
[44] = Selectivity index, ratio of CI50 for human HepG2 cells to MIC100 for Mycobacterium tuberculosis H37Rv 331/88

Work on O=C(Nc1cccc(C(F)(F)F)c1)c1cc([N+](=O)[O-])ccc1O yielded an MIC [1] of 8 µM (≈ 2.61 µg/mL), an MIC [2] of 16 µM (≈ 5.22 µg/mL) and an MIC [3] of 125 µM (≈ 40.8 µg/mL). It also gave an MIC [4] of 125 µM (≈ 40.8 µg/mL), an MIC [5] of 16 µM (≈ 5.22 µg/mL) and an MIC [6] of 32 µM (≈ 10.4 µg/mL). The MIC [7] was 62.5 µM (≈ 20.4 µg/mL), the MIC [8] was 32 µM (≈ 10.4 µg/mL) and the MIC [9] was 62.5 µM (≈ 20.4 µg/mL). It also gave an MIC [10] of 62.5 µM (≈ 20.4 µg/mL), an MIC [11] of 31.2 µM (≈ 10.2 µg/mL) and an MIC [12] of 31.2 µM (≈ 10.2 µg/mL). It also gave an MIC [13] of 31.2 µM (≈ 10.2 µg/mL), an MIC [14] of 31.2 µM (≈ 10.2 µg/mL) and an MIC [15] of 31.2 µM (≈ 10.2 µg/mL). It also gave an MIC [16] of 31.2 µM (≈ 10.2 µg/mL), an MIC [17] of over 500 µM and an MIC [18] of over 500 µM. For the same compound, the MIC [19] was over 500 µM, the MIC [20] was over 500 µM and the MIC [21] was over 500 µM. It also gave an MIC [22] of over 500 µM, an MIC [23] of over 500 µM and an MIC [24] of over 500 µM. It also gave an MIC [25] of over 500 µM, an MIC [26] of over 500 µM and an MIC [27] of over 500 µM. It also gave an MIC [28] of over 500 µM, an MIC [29] of over 500 µM and an MIC [30] of over 500 µM. For the same compound, the MIC [31] was over 500 µM, the MIC [32] was over 500 µM and the MIC [33] was over 500 µM. It also gave an MIC [34] of over 500 µM, an MIC [35] of 500 µM (≈ 163 µg/mL) and an MIC [36] of 500 µM (≈ 163 µg/mL). The MIC [37] was 500 µM (≈ 163 µg/mL), the MIC [38] was 500 µM (≈ 163 µg/mL) and the MIC [39] was 500 µM (≈ 163 µg/mL). It also gave an MIC [40] of 500 µM (≈ 163 µg/mL), an MIC [41] of 500 µM (≈ 163 µg/mL) and an MIC [42] of 500 µM (≈ 163 µg/mL). For the same compound, the IC50 [43] was 7.4 µM and the “Selectivity Index” value [44] was 0.463.
